{"source": "paper PMC9065685", "about": "(Bioorganic Chemistry, 2022)", "key": {"[1]": {"system": "Bacillus subtilis", "experiment": "Disc diffusion antibacterial susceptibility test", "format": "cell-based", "conditions": "18 h at 37 °C, mean ± SD, triplicate, NI = No inhibition", "method_in_brief": "(§1)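 Bacteria came from a university microbiology laboratory stock. Colonies were suspended in sterile 0.85% saline and matched to McFarland 0.5, then swabbed evenly onto Mueller-Hinton agar. 6 mm filter-paper discs carrying test compound were laid on the agar. Plates were incubated 18 h at 37 °C and inhibition zone diameters measured in mm. Three repeats, reported as mean ± SD.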"}, "[2]": {"system": "Salmonella typhi", "experiment": "Disc diffusion antibacterial susceptibility test", "format": "cell-based", "conditions": "mean ± SD, triplicate, NI = No inhibition", "method_in_brief": "as §1"}, "[3]": {"system": "Pseudomonas aeruginosa", "experiment": "Disc diffusion antibacterial susceptibility test", "format": "cell-based", "conditions": "mean ± SD, triplicate, NI = No inhibition", "method_in_brief": "as §1"}, "[4]": {"system": "Escherichia coli", "experiment": "Disc diffusion antibacterial susceptibility test", "format": "cell-based", "conditions": "mean ± SD, triplicate, NI = No inhibition", "method_in_brief": "as §1"}, "[5]": {"system": "Aspergillus niger", "experiment": "Mycelial growth inhibition", "format": "cell-based", "conditions": "5 days incubation, mean ± SD, triplicate, NI = No inhibition"}, "[6]": {"system": "Aspergillus flavus", "experiment": "Mycelial growth inhibition", "format": "cell-based", "conditions": "5 days incubation, mean ± SD, triplicate, NI = No inhibition"}, "[7]": {"system": "tested strains (pathogenic bacteria)", "experiment": "MIC and MBC by micro-broth dilution, over the tested strains", "format": "cell-based", "conditions": "for MBC: read-out: MBC values against the tested organisms; for MIC: read-out: MIC values against the tested strains", "method_in_brief": "(§2)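 Broth microdilution in Mueller-Hinton broth, using a two-fold test compound series over 0.125 to 128 µg/mL. Wells received 5 µL of inoculum at 10⁴–10⁵ CFU/mL, diluted from a 0.5 McFarland suspension. Each plate had growth (no compound) and sterility controls. After 24 h at 37 °C, 0.5% (w/v) triphenyl tetrazolium chloride was added for a further 24 h at 37 °C. Red colour indicated growth, and MIC/MBC were read visually.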"}, "[8]": {"system": "brine shrimps nauplii", "experiment": "Brine shrimp lethality assay", "format": "in vivo", "conditions": "brine shrimp lethality bioassay, 24 h and 48 h", "method_in_brief": "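Test compound was dissolved in DMSO and made up to 5 ml with NaCl solution at four concentrations. Ten nauplii per vial, each concentration run three times; control vial held 10 nauplii in 5 ml seawater. Vials stood at room temperature for 24 h and 48 h. Survivors were counted under a magnifying glass, and average % mortality was calculated per concentration.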"}, "[9]": {"system": "B. subtilis", "experiment": "MIC and MBC by micro-broth dilution", "format": "cell-based", "conditions": "Bacillus subtilis", "method_in_brief": "as §2"}}, "note": "Where “and” joins values, the source holds several entries; their conditions need not be identical. Equal entries are not always repeated."}
{"compound": "CC[C@H]1OC(=O)[C@H](C)[C@@H](O[C@H]2C[C@@](C)(OC)[C@@H](O)[C@H](C)O2)[C@H](C)[C@@H](O[C@@H]2O[C@H](C)C[C@H](N(C)C)[C@H]2O)[C@](C)(O)C[C@@H](C)CN(C)[C@H](C)[C@@H](O)[C@]1(C)O", "note": "[Azithromycin, reference compound]", "values": [{"measurement": "Diameter of inhibition zone, B. subtilis (+ve)", "setting": "[1]", "value": "18.5 ± 0.3", "unit": "mm"}, {"measurement": "Diameter of inhibition zone, S. typhi (-ve)", "setting": "[2]", "value": "**18 ± 0.2 mm"}, {"measurement": "Diameter of inhibition zone, P. aeruginosa (-ve)", "setting": "[3]", "value": "**18.5 ± 0.3 mm"}, {"measurement": "Diameter of inhibition zone, E. coli (-ve)", "setting": "[4]", "value": "**17.25 ± 0.1 mm"}]}
{"compound": "CCCCCCCCCCCCCCCC(=O)O[C@H]1C[C@H](n2cc(C)c(=O)[nH]c2=O)O[C@@H]1COC(=O)CCCCCCCCCCC", "note": "[analog 5, 5′-O-Lauroyl-3′-O-(palmitoyl)thymidine]", "values": [{"measurement": "Diameter of inhibition zone, B. subtilis (+ve)", "setting": "[1]", "value": "14.50 mm and 14.5 ± 0.1 mm"}, {"measurement": "Diameter of inhibition zone, S. typhi (-ve)", "setting": "[2]", "value": "*15.25 ± 0.2 mm"}, {"measurement": "% inhibition of fungal mycelial growth in mm (20 μg/μL), Aspergillus niger", "setting": "[5]", "value": "57.62 ± 1.1", "unit": "%"}, {"measurement": "Diameter of inhibition zone, P. aeruginosa (-ve)", "setting": "[3]", "value": "8.50 ± 0.2", "unit": "mm"}, {"measurement": "% inhibition of fungal mycelial growth in mm (20 μg/μL), Aspergillus. flavus", "setting": "[6]", "value": "*81.55 ± 1.0%"}, {"measurement": "Diameter of inhibition zone, E. coli (-ve)", "setting": "[4]", "value": "9.00 ± 0.2", "unit": "mm"}]}
{"compound": "CCCCCCCCCCCC(=O)OC[C@H]1O[C@@H](n2cc(C)c(=O)[nH]c2=O)C[C@@H]1OC(=O)c1ccc(C(C)(C)C)cc1", "note": "[analog 3, 3́-O-(4-t-Butylbenzoyl)-5́-O-(lauroyl)thymidine]", "values": [{"measurement": "Diameter of inhibition zone, B. subtilis (+ve)", "setting": "[1]", "value": "13.25 mm and 13.25 ± 0.2 mm"}, {"measurement": "Diameter of inhibition zone, S. typhi (-ve)", "setting": "[2]", "value": "9.75 ± 0.2", "unit": "mm"}, {"measurement": "% inhibition of fungal mycelial growth in mm (20 μg/μL), Aspergillus niger", "setting": "[5]", "value": "*65.25 ± 1.1%"}, {"measurement": "Diameter of inhibition zone, P. aeruginosa (-ve)", "setting": "[3]", "value": "*11.75 ± 0.4 mm"}, {"measurement": "% inhibition of fungal mycelial growth in mm (20 μg/μL), Aspergillus. flavus", "setting": "[6]", "value": "*72.95 ± 1.0%"}, {"measurement": "MBC", "setting": "[7]", "value": "8 to 16", "unit": "µg/mL"}, {"measurement": "MIC", "setting": "[7]", "value": "0.125 to 8", "unit": "µg/mL"}]}
{"compound": "C[C@@H]1[C@H](O)[C@@H](C)/C=C/C=C/CC/C=C/C=C/C=C/C=C/C(O[C@H]2O[C@H](C)[C@@H](O)[C@H](N)[C@@H]2O)CC2O[C@](O)(CC(O)C(O)CCC(O)CC(O)CC(O)CC(=O)O[C@H]1C)CC(O)C2C(=O)O", "note": "(some centres unmarked) [Nystatin, reference compound]", "values": [{"measurement": "% inhibition of fungal mycelial growth in mm (20 μg/μL), Aspergillus niger", "setting": "[5]", "value": "**65.4 ± 1.0%"}, {"measurement": "% inhibition of fungal mycelial growth in mm (20 μg/μL), Aspergillus. flavus", "setting": "[6]", "value": "**64.1 ± 1.0%"}]}
{"compound": "CCCCCCCCCCCC(=O)OC[C@H]1O[C@@H](n2cc(C)c(=O)[nH]c2=O)C[C@@H]1O", "note": "[analog 2, 5́-O-(Lauroyl)thymidine]", "values": [{"measurement": "% death of brine shrimp (level of toxicity)", "setting": "[8]", "value": 36.25, "unit": "%"}, {"measurement": "Diameter of inhibition zone, S. typhi (-ve)", "setting": "[2]", "value": "*14.50 ± 0.3 mm"}, {"measurement": "% inhibition of fungal mycelial growth in mm (20 μg/μL), Aspergillus niger", "setting": "[5]", "value": "*60.16 ± 1.2%"}, {"measurement": "MIC", "setting": "[9]", "value": 0.125, "unit": "µg/mL"}, {"measurement": "Diameter of inhibition zone, P. aeruginosa (-ve)", "setting": "[3]", "value": "*12.75 ± 0.1 mm"}, {"measurement": "% inhibition of fungal mycelial growth in mm (20 μg/μL), Aspergillus. flavus", "setting": "[6]", "value": "*82.76 ± 1.0%"}, {"measurement": "Diameter of inhibition zone, E. coli (-ve)", "setting": "[4]", "value": "*13.00 ± 0.1 mm"}, {"measurement": "MBC", "setting": "[7]", "value": "8 to 16", "unit": "µg/mL"}, {"measurement": "MIC", "setting": "[7]", "value": "0.125 to 8", "unit": "µg/mL"}]}
{"compound": "CCCCCCCCCCCC(=O)OC[C@H]1O[C@@H](n2cc(C)c(=O)[nH]c2=O)C[C@@H]1OC(=O)c1ccc(Br)cc1", "note": "[analog 6, 3́-O-(4-Bromobenzoyl)-5́-O-(lauroyl)thymidine]", "values": [{"measurement": "% death of brine shrimp (level of toxicity)", "setting": "[8]", "value": 38.75, "unit": "%"}, {"measurement": "Diameter of inhibition zone, S. typhi (-ve)", "setting": "[2]", "value": "9.5 ± 0.1", "unit": "mm"}]}
{"compound": "CCCCCCCCCCCCCC(=O)O[C@H]1C[C@H](n2cc(C)c(=O)[nH]c2=O)O[C@@H]1COC(=O)CCCCCCCCCCC", "note": "[analog 4, 5́-O-Lauroyl-3́-O-(myristoyl)thymidine]", "values": [{"measurement": "Diameter of inhibition zone, B. subtilis (+ve)", "setting": "[1]", "value": "12.75 mm and 12.75 ± 0.1 mm"}, {"measurement": "Diameter of inhibition zone, E. coli (-ve)", "setting": "[4]", "value": "*12.5 ± 0.2 mm"}]}
